RGS4 inh – human RGS4 inhibition. B-score at 10 µM. AID 463165. P49798. hit rate 0.45% among 310,000. HEK293 M3R/RGS4 inducible, Fluo-4 calcium flux; stronger effect = higher value; triggered by carbachol at its EC20;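 active = B-score, a plate-corrected calcium signal, over three deviations above library mean, with baseline fluorescence within five deviations of library mean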;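 also: RGS4 expression induced by doxycycline in cells with stable M3 receptor; B-score is computed from the integrated fluorescence ratio over baseline after carbachol; higher B-score means a larger calcium signal and so more RGS4 inhibition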
Target sequence (P49798 whole entry, looked up): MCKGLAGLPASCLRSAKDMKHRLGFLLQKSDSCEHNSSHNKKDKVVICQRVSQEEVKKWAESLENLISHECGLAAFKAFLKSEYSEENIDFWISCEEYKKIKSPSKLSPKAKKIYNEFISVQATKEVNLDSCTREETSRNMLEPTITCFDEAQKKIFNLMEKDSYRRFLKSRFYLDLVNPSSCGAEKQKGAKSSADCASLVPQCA
PHOSPHO1 inh – PHOSPHO1 (human) inhibition | Q8TCT1 | recombinant PHOSPHO1, absorbance phosphatase assay | inhibition, % at 13.3 µM | hit rate 1.1% among 290,000 | AID 1565; in the data active = inhibition above about 60%
Target sequence (Q8TCT1 whole entry, looked up): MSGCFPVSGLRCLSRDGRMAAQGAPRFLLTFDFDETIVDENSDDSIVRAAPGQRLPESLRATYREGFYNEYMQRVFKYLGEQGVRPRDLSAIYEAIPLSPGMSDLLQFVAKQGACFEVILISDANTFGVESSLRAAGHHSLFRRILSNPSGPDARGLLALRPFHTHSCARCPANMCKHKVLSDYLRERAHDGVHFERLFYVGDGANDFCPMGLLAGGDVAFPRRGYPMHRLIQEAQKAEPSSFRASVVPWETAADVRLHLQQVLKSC
MrgX1 ag – human MrgX1 receptor agonism, primary screen. hit rate 0.44% among 310,000. MrgX1-HEK293 cells, Fluo-4 calcium fluorescence, agonist mode; stronger effect = higher value. AID 588627. Q96LB2. B-score at 10 µM;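 active = calcium response B-score plate-corrected fluorescence ratio at least 3 library SD, with starting fluorescence B-score inside 5 SD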
Target sequence (Q96LB2 whole entry, looked up): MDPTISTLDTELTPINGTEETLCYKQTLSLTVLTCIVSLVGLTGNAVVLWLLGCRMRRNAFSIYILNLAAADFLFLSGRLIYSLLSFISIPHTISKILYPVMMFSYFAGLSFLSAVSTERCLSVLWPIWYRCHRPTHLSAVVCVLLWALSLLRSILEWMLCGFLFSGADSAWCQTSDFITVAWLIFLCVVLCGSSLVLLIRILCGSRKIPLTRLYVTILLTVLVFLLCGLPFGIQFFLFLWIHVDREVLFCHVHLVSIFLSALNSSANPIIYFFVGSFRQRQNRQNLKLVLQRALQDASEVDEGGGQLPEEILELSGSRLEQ
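Test system: HEK293 cells stably expressing human MrgX1 receptor; Input: fifteen thousand cells per well; Dosing: compound delivered in addition one of three; Schedule: overnight seeding, then 1 h dark dye loading; Technique: Fluo-4 NW calcium fluorescence; Measure: B-scored fluorescence response ratio; Controls: positive and negative controls per plate.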
RGS4 act – potentiators or activators of RGS4; HEK293 M3R/inducible RGS4, carbachol calcium flux Fluo4; stronger effect = lower value; B-score at 10 µM; hit rate 0.92% among 310,000; AID 463111;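 active = B-score of the integrated calcium signal more than 4 SD below the library mean, with starting fluorescence not abnormally high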;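 also: negative B-score means reduced calcium response which marks RGS4 activation or potentiation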
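Material: Inducible-RGS4 HEK293 cells carrying M3 receptor; also added: carbachol at ECmax as muscarinic agonist stimulus; incubation: compound preincubation 20 min at room temperature before agonist; signal: Fluo4-AM (2 µM) calcium-flux fluorescence, kinetic read; measure: integrated calcium ratio converted to B score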
MrgX1 allo act – allosterically activates human MrgX1 receptor signaling. Q96LB2. MrgX1-HEK293, Fluo-4 calcium flux, FDSS; stronger effect = higher value. B-score at 10 µM. hit rate 0.63% among 310,000;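 active = plate-corrected calcium response at least 3 library SD above typical, normal starting fluorescence, not activating the receptor alone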;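 also: compound read alongside a low EC10 to EC30 dose of BAM8-22 agonist; peak minus trough fluorescence over baseline measured at the second addition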
MrgX1 antagonist – blocks BAM8-22 activation of human MrgX1 receptor; Q96LB2; hit rate 1.3% among 310,000; B-score at 10 µM; MRGX1-HEK293 calcium flux, Fluo-4, BAM8-22 antagonism; stronger effect = lower value;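 active = calcium-response B-score plate-corrected more than 3 library SD below zero, starting fluorescence within 5 deviations, no agonist response on first addition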;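 also: peak minus trough fluorescence over baseline after final BAM8-22 challenge near maximal dose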
MrgX1 ag reconf – reconfirmed activator of human MrgX1 receptor signaling. shares compounds with MrgX1 ag. MrgX1-HEK293, Fluo-4 calcium fluorescence, FDSS. activation, % at 10 µM. hit rate 78% among 600. AID 602412;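 active = calcium signal rise, corrected for plate position, at least 3 library SD high, with starting brightness within 5 such deviations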
HEK293 Ca flux – activity in parental HEK293 cells lacking MrgX1 | shares compounds with MrgX1 antagonist | Fluo-4 calcium fluorescence, FDSS | fluorescence ratio F(max-min)/F0 at 10 µM | hit rate 2% among 4,000 | AID 624111;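 active = duplicate-averaged calcium fluorescence ratio at least three times the standard deviation of buffer wells, a nonspecific response in parental cells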
HEK293 Ca counter – counter-screen for MrgX1 allosteric activators: effect in parental HEK293 cells | fluorescence ratio F(max-min)/F0 at 10 µM | parental HEK293 calcium flux, Fluo-4 fluorescence ratio; stronger effect = higher value | hit rate 0.4% among 4,000 | shares compounds with MrgX1 antagonist | AID 624114;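 active = calcium fluorescence ratio, averaged over duplicates, at least 3 SD of the buffer-well ratio, meaning a nonspecific response in receptor-free cells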;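 also: untransfected parental HEK293 lacking MrgX1 used as counterscreen for MrgX1 allosteric activators; fluorescence change taken during the second addition on a kinetic imager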
HEK293 Ca cntr2 – MrgX1 activator counter-screen hit in parental HEK293 cells; AID 624115; fluorescence ratio F(max-min)/F0 at 10 µM; hit rate 8.7% among 4,000; shares compounds with MrgX1 antagonist; Fluo-4 calcium fluorescence (FDSS); stronger effect = higher value;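 active = calcium fluorescence ratio at least three times the spread of buffer wells, meaning a non-specific response in parental cells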
Large screens that a line does not name were inactive (follow-up assays come after a bar, where shown). Hits are enriched below; roughly 4.5% of the tested compounds scored in any of these assays.

Cc1onc(-c2ccccc2)c1C(=O)NNC(=S)NC(=O)c1ccc(Br)cc1	MrgX1 ag 86 | MrgX1 ag reconf 705% | HEK293 Ca flux inactive | HEK293 Ca counter inactive | HEK293 Ca cntr2 138
O=C(CN(C(=O)c1csnn1)c1cccc2ccccc12)NC1CCCC1	none
Cc1cc(C(=O)CCC(=O)Nc2ncccc2O)c(C)s1	none (no result: PHOSPHO1 inh)
CCOc1ccc(Br)cc1S(=O)(=O)Nc1ncn[nH]1	MrgX1 ag 32 | MrgX1 ag reconf inactive | HEK293 Ca flux inactive | HEK293 Ca counter inactive | HEK293 Ca cntr2 inactive
Cc1oc2c(c1C(=O)c1ccc(Cl)cc1)C(=O)C(=O)c1ccccc1-2	none (no result: MrgX1 ag, MrgX1 allo act, MrgX1 antagonist)
CCC(C)(C)C1CCc2[nH]nc(C(=O)NCc3ccccn3)c2C1 (stereo not drawn)	none (no result: RGS4 inh, PHOSPHO1 inh, RGS4 act)
CCc1noc(C)c1C(=O)N(CCOC)c1c(N)n(CC(C)C)c(=O)[nH]c1=O	none
COC(=O)c1sc(-c2ccc(Cl)cc2)cc1NC(=O)c1ccccc1C(=O)O	none
COC(=O)Cc1nc(NC(=O)c2cccs2)sc1C	MrgX1 ag 28.1 (no result: PHOSPHO1 inh) | MrgX1 ag reconf 149.5% | HEK293 Ca flux inactive | HEK293 Ca counter inactive | HEK293 Ca cntr2 inactive
COc1ccc2c(c1)CC/C(=C\Nc1ccc3c(c1)OCO3)C2=O	MrgX1 ag 26.9 | MrgX1 ag reconf inactive | HEK293 Ca flux inactive | HEK293 Ca counter inactive | HEK293 Ca cntr2 inactive
COC(=O)CCCCCCCCCC[N+]1(C)CCCCC1	none
CCN(CC)CCCOc1ccc(Cl)c(Cl)c1	MrgX1 ag 107 | MrgX1 ag reconf inactive | HEK293 Ca flux inactive | HEK293 Ca counter inactive | HEK293 Ca cntr2 inactive
Cn1nc(OCC(=O)O)cc1C(F)(F)F	none
CCC1(C)NC(=O)N(CC(=O)Nc2sc3c(c2C(=O)OC)CCCCC3)C1=O (stereo not drawn)	MrgX1 ag 28 | MrgX1 ag reconf 437% | HEK293 Ca flux inactive | HEK293 Ca counter inactive | HEK293 Ca cntr2 128
Cc1ccc(-c2nn(-c3ccccc3)cc2CSC(=N)N)cc1	MrgX1 ag 43 | MrgX1 ag reconf 182.0% | HEK293 Ca flux inactive | HEK293 Ca counter inactive | HEK293 Ca cntr2 inactive
CC(=O)Nc1ccccc1OCC(=O)NCC(F)(F)F	none
O=[N+]([O-])c1ccc2c(c1)N([O-])C1(CCCCC1)[N+]2=O	none (no result: RGS4 inh, MrgX1 ag, RGS4 act, MrgX1 allo act, MrgX1 antagonist)
CN1c2ccccc2C(O)=C(C(=O)Nc2ccccc2)S1(=O)=O	MrgX1 ag 40.7 | MrgX1 ag reconf inactive | HEK293 Ca flux inactive | HEK293 Ca counter inactive | HEK293 Ca cntr2 inactive
Fc1cccc(NCCc2c[nH]c3ccccc23)n1	MrgX1 ag 28 (no result: PHOSPHO1 inh) | MrgX1 ag reconf 116% | HEK293 Ca flux inactive | HEK293 Ca counter inactive | HEK293 Ca cntr2 inactive
COc1ccc(-n2c(O)c(/C=N/NS(=O)(=O)c3cc(C)ccc3C)c3ccccc3c2=O)cc1OC	MrgX1 ag 130, RGS4 act -7.7 | MrgX1 ag reconf 322% | HEK293 Ca flux 0.32 | HEK293 Ca counter inactive | HEK293 Ca cntr2 132
CCOc1ccc(CCNC(=O)COC(=O)CNC(=O)c2ccc(Br)o2)cc1OCC	none (no result: PHOSPHO1 inh)
COCCN(C)C(=O)CC1C(=O)NCCN1CC(c1ccccc1)c1ccccc1 (stereo not drawn)	none
COc1ccc2c(c1)nc(N)n2Cc1ccccc1	MrgX1 ag 49 | MrgX1 ag reconf 233% | HEK293 Ca flux inactive | HEK293 Ca counter inactive | HEK293 Ca cntr2 inactive
COc1ccc(C)cc1S(=O)(=O)Nc1ccc(-n2c(C)nc3ccccc3c2=O)cc1	none (no result: PHOSPHO1 inh)
COc1ccccc1Oc1ccnc2cc(Cl)ccc12	MrgX1 ag 30 | MrgX1 ag reconf 103% | HEK293 Ca flux inactive | HEK293 Ca counter inactive | HEK293 Ca cntr2 inactive
O=S(=O)(Nc1c(O)ccc2ccccc12)c1ccccc1	MrgX1 ag 29 (no result: PHOSPHO1 inh) | MrgX1 ag reconf inactive | HEK293 Ca flux inactive | HEK293 Ca counter inactive | HEK293 Ca cntr2 inactive
C=CCc1cccc2cc(C(=O)Nc3ccc(CC(=O)O)cc3)c(=O)oc12	none
COC(=O)c1ccc(COc2ccccc2/C=C(\C#N)C(=O)NC(C)C)cc1	none
CC1(c2ccc(OC(F)F)cc2)NC(=O)N(CC(=O)Nc2cccnc2Cl)C1=O (stereo not drawn)	MrgX1 ag 33.4 (no result: PHOSPHO1 inh) | MrgX1 ag reconf 136.8% | HEK293 Ca flux inactive | HEK293 Ca counter inactive | HEK293 Ca cntr2 47
S=C(c1ccc(-c2cccc(Cl)c2)o1)N1CCCCC1	none
O=C(CCl)N(c1ccc(Cl)cc1)c1c[nH]c2ccccc12	MrgX1 ag 30 | MrgX1 ag reconf 146% | HEK293 Ca flux inactive | HEK293 Ca counter inactive | HEK293 Ca cntr2 inactive
Cc1ccc(C(=O)NNC(=S)NC(=O)c2ccc(Cl)cc2)cc1	MrgX1 ag 132 | MrgX1 ag reconf 746.6% | HEK293 Ca flux inactive | HEK293 Ca counter inactive | HEK293 Ca cntr2 138
CC1CCCC2(C1)NC(=S)N(c1ccccc1)N2 (stereo not drawn)	none
N#CC1=C(N)Oc2cc(N)ccc2C1c1ccccc1Cl (stereo not drawn)	MrgX1 ag 29 | MrgX1 ag reconf inactive | HEK293 Ca flux inactive | HEK293 Ca counter inactive | HEK293 Ca cntr2 inactive
CCCN(C(=O)COC(=O)CNC(=O)c1ccc2ccccc2c1)c1c(N)n(Cc2ccccc2)c(=O)[nH]c1=O	none (no result: PHOSPHO1 inh)
O=C(CSc1n[nH]c(-c2ccc(S(=O)(=O)N3CCCCC3)cc2)n1)Nc1nccs1	none
COc1ccc(-c2cn(CCO)c(-c3ccncc3)n2)cc1	none (no result: RGS4 inh, PHOSPHO1 inh, RGS4 act)
O=C(CSc1nnc(Nc2ccccc2)s1)NN1C(=O)NC2(CCCCC2)C1=O	none
Cc1cc(C)cc(N/C(N)=N/c2nc(C)cc(C)n2)c1	MrgX1 ag 32.8 | MrgX1 ag reconf 131.8% | HEK293 Ca flux inactive | HEK293 Ca counter inactive | HEK293 Ca cntr2 inactive
COc1cc(/C=C2\SC(=Nc3ccccc3)NC2=O)cc(Cl)c1O	MrgX1 ag 84 | MrgX1 ag reconf inactive | HEK293 Ca flux 0.39 | HEK293 Ca counter inactive | HEK293 Ca cntr2 139
O=C(NC(=S)Nc1ccccc1Br)c1ccco1	none
COc1ccc(-c2csc(NC(=O)CS(=O)(=O)c3ccc(F)cc3)n2)cc1OC	MrgX1 ag 55 (no result: PHOSPHO1 inh) | MrgX1 ag reconf inactive | HEK293 Ca flux inactive | HEK293 Ca counter inactive | HEK293 Ca cntr2 inactive
Cn1nnnc1SCC(=O)NC(=O)c1cccc([N+](=O)[O-])c1	none

High-throughput results: PubChem, several laboratories
